# Measurements reported in ChEMBL document CHEMBL4382263, “Spirostaphylotrichin X from a Marine-Derived Fungus as an Anti-influenza Agent Targeting RNA Polymerase PB2” (J Nat Prod, 2018).
# The source made the active and inactive calls. The rule behind the calls is not given here.
# Assays:
# [1] = tested on: Influenza A virus (A/Puerto Rico/8/1934(H1N1)); assay: Inhibition of RNA polymerase in Influenza A virus (A/PR/8/34(H1N1)) infected in human 293T cells harboring pPol1-Fluc at 10 uM after 24 hrs by luciferase reporter gene assay; type: cell-based
# Procedure, shortened: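 293T cells transfected with 50 ng pPolI-Fluc reporter. After 5 h, infected with PR8 at different titres for 1 h. Then given DMEM/10% FBS with 10 μM compound or 0.1% DMSO; luciferase measured in lysates after 24 h.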
# Influenza A virus = assay: Antiviral activity against Influenza A virus (A/PR/8/34(H1N1)) harboring neuraminidase H274Y mutant infected in MDCK cells assessed as reduction in virus-induced cytopathic effect by MTT assay; type: functional, organism-based, A/Puerto Rico/8/1934(H1N1)
# Procedure, shortened: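 MTT-based cytopathic-effect reduction assay in MDCK cells. Run in triplicate; IC50 reported as mean ± SD.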
smiles,measurement,setting,value
CC/C=C1/C=CC(=O)[C@@H](O)[C@]12C(=O)N(OC)[C@@](C)(OC)[C@@H]2O,inhibition,[1],Active
same,IC50,Influenza A virus,1200 nM
